Measured values as given in the RNAGym collection of RNA variant scans (doi:10.1126/science.aae0568).
Variants at the floor of the assay were thinned out.

B1: tRNA (parent)
chain: GUUCCGUUGGCGUAAUGGUAACGCGUCUCCCUCCUAAGGAGAAGACUGCGGGUUCGAGUCCCGUACGGAACG

Variants of: B1
Experiment: yeast fitness relative to wild type (ratio to wild type); higher = fitter; tRNA-Arg(CCU), competitive growth, 37 C, YPD
Outline: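 For this measurement, the tRNA-Arg(CCU) gene was varied by chemical synthesis at a 3% per-site mutation rate across 69 sites, and each variant was placed at the native genomic locus in Saccharomyces cerevisiae. The pooled strains went through a 24-hour competition in YPD at 37°C in six parallel replicates, with amplicons from start and end populations read by 100-nucleotide paired-end sequencing. Darwinian fitness relative to wild type followed from the change in each genotype's frequency. Genotypes needed ≥ 100 starting reads, and estimates < 0.5 were set to 0.5.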

Variant	yeast fitness
C5U G17C C30A G50A C66G	≤ 0.5
U19G C22U A70U	0.746
G10C A15G	0.786
G38A U54A	0.628
C29G A37C	0.56
C33G A43C G68A	≤ 0.5
C11U C31G A70U	0.598
U28C A65U	0.855
U8C C27A U47A G56C A69C	≤ 0.5
A45U G52A A70U	0.574
U3A C33U A40C	≤ 0.5
C22U U47A A70G	0.536
A21U A37U A40U G50C G56C	≤ 0.5
G10C U32C A42C A65C C66G	0.614
A14U G52C	≤ 0.5
A36C G41A U53C A70C	0.526
U54G A65C	0.606
G17C U35A C61U	≤ 0.5
U13C U47C U64G G68C	≤ 0.5
C22U C34U G39A G44A G58C A65C	≤ 0.5
C4A C5U C24U U53A A65G	≤ 0.5

Variant	yeast fitness
G6A G9C A14C C27A C31U C34A A42C C46G	≤ 0.5
G9A G44A C46U A69C	0.787
U26A C34A	0.592
A15U G25C G68A	≤ 0.5
A15G U32A A43U	0.603
C4U A15G C22U G44C	≤ 0.5
C24U C33U C61A A69U	≤ 0.5
U19C C29A G39C A57G C61U C66U	≤ 0.5
C5G C29G G41C	≤ 0.5
A20G G25C C33G C60A	≤ 0.5
A20U C22G A40G G50C G51C G56A	≤ 0.5
C31G C33U A37C	≤ 0.5
C11U C29U A36U C66U G67A	≤ 0.5
C33U C61G G68C	≤ 0.5
C22U C30U A57G	≤ 0.5
C29A C33U C61U A69U	≤ 0.5
C4G C11A G17A A20G C27U A43U C49G C60U G68A	≤ 0.5
G9A C24G C34G A45C A65G	≤ 0.5
C27U A36G	0.85
U2C C4U A21C U28C C31A U32C	≤ 0.5
U47A G50A	0.831

Variant	yeast fitness
A40G G52C C66G	≤ 0.5
C5G G10C G52A U54A	0.55
C29A G38A A69U	0.583
A21U A42U G44C C60G C62G	≤ 0.5
A36C C55U	0.675
C5U G38C C60U	≤ 0.5
U7A G10A A14G G41C A42U C46A C61G	≤ 0.5
C5U U26G	0.969
U3A C30U U54A	≤ 0.5
G39C C46A C60G	≤ 0.5
G10A C30U C34U A42U A57G	≤ 0.5
U3C G10C C27U C66U	≤ 0.5
C24G U26A G41C C66U	0.608
U7A C11G C27U A37C G51C G67U	0.504
C11G U16C C22U G68U	≤ 0.5
A37C A42C C55U	0.597
C5U C29A G39C G50A G63A A69C	≤ 0.5
C5G C11U C22A	≤ 0.5
C5A A42G G63C	0.59
C11G A21G C31G	≤ 0.5
A21G C31G C66A	0.505

Variant	yeast fitness
C34G C66A	0.543
C5U C27U A45U C60G	≤ 0.5
C29G C46A	0.661
G6A A15C A20U A57U	≤ 0.5
C4G A20U G56C	≤ 0.5
G6C G38A	0.84
C11G G25A G56A C60A C62U G68C	≤ 0.5
G6C C22G	0.761
G6C U13C G50A	≤ 0.5
C22U G48A A65U	0.773
G6A G25A	0.859
G9A C27U G41C	0.618
A15G C61A A69U	0.643
G50C C60G	≤ 0.5
U13G U16G C31G C49U A57G	≤ 0.5
C49G A65C	0.733
C5A C11G A21U	0.505
C22A A40G C60G A70G	≤ 0.5
U2A C30A G63C	≤ 0.5
A36U C55G U64G	≤ 0.5
